This data set concerns Salmonella typhimurium. The data set is described as follows: Mutagenicity in Salmonella typhimurium strain TA92 assessed as number of bacterial revertants after 2 days by Ames test in presence of rat liver S9 fraction. Type of data set: toxicity, organism-based. Conditions: salmonella enterica subsp. enterica serovar typhimurium, s9, 48 h. In short, it runs like this: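 S. typhimurium TA92 (hisG46, pKM101) grown 12-16 h at 37 °C in nutrient broth (~10⁹ cells/mL). S-9 from livers of Aroclor 1254-induced female Sprague-Dawley rats (500 mg/kg ip, 5 days before sacrifice). Compound in Me₂SO, bacteria and S-9 mix preincubated 20 min at 30 °C, then plated in histidine/biotin top agar and incubated 2 days at 37 °C. Revertants were hand counted, with spontaneous control revertants subtracted. Triplicates were run. The end point was 30 revertants/10⁸ bacteria, interpolated to give log 1/C.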
On the technique in general: In the Ames test, an excess of revertant colonies over the control signals mutagenicity.

In the case of `Cc1ccc(/N=N/N(C)C)cc1`, the “log(1/C)” value is on record as 7. In the case of `CN(C)/N=N/c1[nH]cnc1C(N)=O` [DACARBAZINE] it was 3; in that of `Cc1cccc(/N=N/N(C)C)c1`, 6.44. On to `CN(/N=N/c1ccc(C(N)=O)cc1)C(C)(C)C`, for which the “log(1/C)” value was found to be 3.83. `CN(C)/N=N/c1ccc(S(N)(=O)=O)cc1`: the “log(1/C)” value was found to be 3.49. In the case of `CN(C)/N=N/c1ccc(NC(N)=O)cc1` it was 5.59. The same measure for `CN(C)/N=N/c1ccccc1`: 5.32.

In the case of `CN(C)/N=N/c1cc(C#N)cc(C#N)c1`, the “log(1/C)” value is reported as 3.46.

Turning to `CN(C)/N=N/c1ccc(Cl)cc1`, the “log(1/C)” value stood at 6.48. The same measure for `CCCCN(C)/N=N/c1ccc(C(N)=O)cc1`: 5.41; for `C=CCN(C)/N=N/c1ccc(C(N)=O)cc1`: 4.16. With `CN(C)/N=N/c1ccc(-c2ccccc2)cc1`, the “log(1/C)” value worked out at 7.67.

On to `CN(C)/N=N/c1cccc(NC(N)=O)c1`, for which the “log(1/C)” value stood at 4.19. On to `CN(C)/N=N/c1ccc(C#N)cc1`, for which the “log(1/C)” value turned out to be 4.43. The same measure for `CN(C)/N=N/c1ccc(C(F)(F)F)cc1`: 5.99.

Consider `COc1cc2c(c3oc(=O)c4c(c13)CCC4=O)[C@@H]1C=CO[C@@H]1O2` [AFLATOXIN], for which the “log(1/C)” value is recorded as 9.48. For the compound `CN(C)/N=N/c1cccc(C(N)=O)c1`, the “log(1/C)” value came to 3.51. In the case of `CC(=O)Nc1ccc(/N=N/N(C)C)cc1` it was 5.83; in that of `CN(C)/N=N/c1ccc(C(N)=O)cc1`, 4.04. Take `CC(=O)c1ccc(/N=N/N(C)C)cc1`: the “log(1/C)” value worked out at 4.47.

Values taken from ChEMBL document CHEMBL3227950, “Ames test of 1-(X-phenyl)-3,3-dialkyltriazenes. A quantitative structure-activity study” (J Med Chem, 1979).
